JMJD2C inh – inhibitors of GASC-1 histone demethylase, primary screen, biochemical, fluorescence, DELFIA europium | 330,000 compounds, 0.069% hits | Lysine-specific demethylase 4C (Homo sapiens), Q9H3R0 | GST-JMJD2C(1-420) H3K9me3 demethylation | inhibition, % at 2.35 µM;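 active means more than half of a compound's replicate wells show inhibition beyond 50%, single wells judged on their own value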;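 further: signal counts dimethyl H3K9 product captured on neutravidin plate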
T cell HTS – modulators of CD8 T cell-vesicle binding, primary screen, mouse 2C CD8+ T cells, flow cytometry; response (vesicle binding), % at 7 µM; 330,000 compounds, 0.068% hits; AID 2052, 2009; 2C CD8+ T cell-vesicle binding; active compounds read low;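 active means response, share of CD8 T cells binding vesicles, and their 90th percentile fluorescence all below set limits, cut at about 80% in these data, passing the limit was not always enough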;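 further: values below 100% mean blocked vesicle binding to the CD8+ T cells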
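Benchmarks: naked versus QL9-loaded vesicles / Assay system: purified 2C TCR transgenic mouse naive CD8+ T cells / Technique: high-throughput flow cytometry with anti-B7-1 and anti-CD8 staining / Timing: Cell–vesicle co-incubation 1.5 h at 37 °C, staining 20 min on ice / Read-out: percent CD8+ FL2 mean versus row control / Probe or stimulus: QL9-loaded Drosophila micro-vesicles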
HTR2A ag – mouse Htr2a agonists via beta-arrestin recruitment, primary screen, cell-based, luminescence; 360,000 compounds, 0.66% hits; 5-hydroxytryptamine receptor 2A (Mus musculus), P35363; AID 624169, 2012; CHO-K1 mHTR2A beta-arrestin complementation; percent of 30 µM serotonin response; activation, % at 7.6 µM;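 active means activation above a run cutoff, the mean activation of all tested compounds plus 3 SD, cut at about 14% in these data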
PP1 inh – PP1-alpha phosphatase inhibitors, primary screen, counter-screen for PP5 inhibitor project, biochemical, fluorescence, OMFP substrate, single point. purified PP1alpha. inhibition, % at 6.7 µM. 320,000 compounds, 0.9% hits;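 active means inhibition above the mean inhibition of all tested compounds plus 3 SD, computed separately for each screening campaign, cut at about 15% in these data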
Target sequence (P62136 whole entry, looked up): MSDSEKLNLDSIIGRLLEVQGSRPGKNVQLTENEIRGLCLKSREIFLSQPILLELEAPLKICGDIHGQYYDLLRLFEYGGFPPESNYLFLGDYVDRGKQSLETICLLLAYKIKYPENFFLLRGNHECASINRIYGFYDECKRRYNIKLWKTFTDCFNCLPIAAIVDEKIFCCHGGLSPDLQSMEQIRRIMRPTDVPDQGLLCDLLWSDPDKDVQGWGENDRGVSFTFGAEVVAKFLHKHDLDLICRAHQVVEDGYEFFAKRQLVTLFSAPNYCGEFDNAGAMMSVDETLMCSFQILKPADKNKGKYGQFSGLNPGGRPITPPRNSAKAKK
PP5 inh – PP5 phosphatase inhibitors, primary screen, biochemical, fluorescence; purified PP5c, OMFP substrate fluorescence; inhibition, % at 6.7 µM; 320,000 compounds, 0.18% hits; AID 1987, 2009;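 active means inhibition above the campaign's mean inhibition across all tested compounds plus 3 SD, cut at about 9.5% in these data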
PP1 confirm – PP1 phosphatase inhibitors, confirmation, biochemical, fluorescence, OMFP substrate, triplicate. shares compounds with PP1 inh. purified PP1alpha. inhibition, % at 6.7 µM. 1,900 compounds, 52% hits. AID 2358, 2010;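 active means mean PP1 inhibition above a set limit taken from the earlier primary screen, cut at about 15% in these data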
PP5 inh counter – PP5 phosphatase inhibition by PP1 hits, confirmation, counter-screen for PP1 inhibitor project, biochemical, fluorescence, triplicate | shares compounds with PP1 inh | purified PP5c, OMFP fluorescence | inhibition, % at 6.7 µM | 1,900 compounds, 4% hits | AID 2360, 2010;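 active means mean PP5 inhibition over triplicate wells above about 9.5% taken from the earlier PP1 screen, limit read from the data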
Large screens that a line does not name were inactive (follow-up assays come after a bar, where shown). In the library only some 1.7% were active in any assay of this set; here they are far more common.

C#CCNC(=O)C[C@@H]1C[C@@]2(C(=O)OC)CCCCC=C2N(Cc2ccc3c(c2)OCO3)C1=O	none (no result: JMJD2C inh, T cell HTS, PP1 inh, PP5 inh)
O=C1CC(=C(c2ccccc2)c2ccccc2)C(=O)N1CCCCN1CCN(c2cccc(Cl)c2)CC1	PP1 inh 25 | PP1 confirm inactive | PP5 inh counter inactive
COc1cnc(-c2ccccn2)nc1N(C)c1ccccc1	PP1 inh 28 | PP1 confirm 28 | PP5 inh counter inactive
COc1ccc(N2CCN(c3ccc(NC(=O)/C=C\C(=O)O)cc3)CC2)cc1	PP1 inh 20 | PP1 confirm inactive | PP5 inh counter inactive
O=C(NNC(=O)C1CCN(c2ncccn2)CC1)c1ccc(F)cc1	none
COc1ccc2[nH]c3c(=O)n(CCCCC(=O)N4CCCC4)c(=S)[nH]c3c2c1	PP1 inh 36.2 | PP1 confirm 32.8 | PP5 inh counter inactive
Cc1cccc2c1N(CCOc1ccc(C(C)(C)C)cc1)C(=O)C2=O	PP1 inh 23.3 | PP1 confirm inactive | PP5 inh counter inactive
Cc1cc(OCC(=O)Nc2ccc(N3CCCC3)cc2)cc(C)c1Cl	PP1 inh 18 | PP1 confirm inactive | PP5 inh counter inactive
Cc1sc2nc(CN3CCCC3)nc(N3CCN(S(=O)(=O)c4cccs4)CC3)c2c1C	PP1 inh 27.2 | PP1 confirm inactive | PP5 inh counter inactive
Fc1ccc(N2CN(Cc3cccnc3)CNC2=S)cc1	none (no result: JMJD2C inh)
COc1ccc(/C=C2\N=C(c3c(-c4ccccc4)noc3C)OC2=O)cc1OC	PP1 inh 19.1 | PP1 confirm inactive | PP5 inh counter inactive
COc1ccc(N2CCN(Cc3cc(=O)oc4cc(C)c(Cl)cc34)CC2)cc1	none (no result: JMJD2C inh)
O=C(NCc1ccc(C(F)(F)F)cc1)C12CN(Cc3ccccc3)CC1C(c1cccc([N+](=O)[O-])c1)=NO2 (configuration not stated)	none
CCOC(=O)C1=CCN(S(=O)(=O)c2ccccc2[N+](=O)[O-])C1c1ccc(C)cc1 (configuration not stated)	none (no result: JMJD2C inh, T cell HTS, PP1 inh, PP5 inh)
CCCCCC(=O)Cc1cc(O)cc2c1C(=O)Oc1cc(O)c(C(=O)O)c(CCCCC)c1O2	PP1 inh 29 (no result: HTR2A ag) | PP1 confirm 38 | PP5 inh counter inactive
O=[N+]([O-])c1cc(Cl)c2cccnc2c1O	none
COc1ccc(S(=O)(=O)N2CCN(c3nc(-c4cccnc4)nc4ccccc34)CC2)cc1	PP1 inh 21 | PP1 confirm 17 | PP5 inh counter inactive
CCC(C)(C)NC(=O)C(c1cccn1C)N(Cc1ccc(OC)cc1)C(=O)Cn1nnc2ccccc21 (configuration not stated)	PP1 inh 29.5 | PP1 confirm 25.5 | PP5 inh counter inactive
O=S1(=O)CC(N2CCN(CC3CC3)CC2)CN1Cc1ccc(F)cc1 (configuration not stated)	none (no result: JMJD2C inh, T cell HTS, PP1 inh, PP5 inh)
COc1ccc(-c2ccc(CN3C(C)C(=O)N(Cc4cn(Cc5ccco5)nn4)CCS3(=O)=O)cc2)cc1 (configuration not stated)	none (no result: JMJD2C inh, T cell HTS, PP1 inh, PP5 inh)
O=C(CCN1N=C(c2ccccc2)CCC1=O)NCCCN1CCOCC1	none
O=C(NCc1ccc2c(c1)OCO2)C12CN(Cc3ccccc3)CC1C(c1cccc([N+](=O)[O-])c1)=NO2 (configuration not stated)	PP1 inh 25 | PP1 confirm inactive | PP5 inh counter inactive
